ChEMBL document CHEMBL5244249, “Discovery of tofacitinib derivatives as orally active antitumor agents based on the scaffold hybridization strategy” (Eur J Med Chem, 2020)
Active and inactive are the calls of the source. The rule behind the calls is not given here.

Columns and labels:
[1] = test system: MGC-803; test: Antiproliferative activity against human MGC-803 cells assessed as inhibition of cell growth incubated for 72 hrs by MTT assay; assay type: functional, cell-based; conditions: MGC-803, 72 h
How it was run: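 Antiproliferative screen in gastric cancer lines MGC-803, HGC-27 and BGC-823 by MTT assay; IC50 reported as mean ± SD.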

[2] = test system: MGC-803; test: Induction of mitochondrial dysfunction in human MGC-803 cells assessed as upregulation of cleaved caspase-9 expression at 5 to 10 uM incubated for 24 hrs by Western blot analysis; assay type: functional, cell-based; conditions: dose 5-10 µM
How it was run: (§1)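 Western blot of caspase 9, 3, 7, PARP and γH2A.X in MGC-803 lysates after 24 h exposure to 5, 7.5 or 10 μM; band quantitation; mean ± SD from three independent experiments.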

[3] = test system: MGC-803; test: Cell cycle arrest in human MGC-803 cells assessed as G2/M phase cells at 7.5 uM incubated for 24 hrs by RNase/PI staining based flow cytometric analysis (reference value: 15.11%); assay type: functional
[4] = test system: MGC-803; test: Induction of apoptosis in human MGC-803 cells assessed as early apoptotic cells at 10 uM incubated for 48 hrs by Annexin V-FITC/PI staining based flow cytometric analysis (reference value: 2.5 %); assay type: functional
[5] = test system: MGC-803; test: Induction of mitochondrial dysfunction in human MGC-803 cells assessed as downregulation of procaspase-3 expression at 5 to 10 uM incubated for 24 hrs by Western blot analysis; assay type: functional, cell-based; conditions: dose 5-10 µM; how it was run: as §1
[6] = test system: MGC-803; test: Cell cycle arrest in human MGC-803 cells assessed as G2/M phase cells at 5 uM incubated for 24 hrs by RNase/PI staining based flow cytometric analysis (reference value: 15.11%); assay type: functional
[7] = test system: MGC-803; test: Induction of apoptosis in human MGC-803 cells assessed as late apoptotic cells at 10 uM incubated for 48 hrs by Annexin V-FITC/PI staining based flow cytometric analysis (reference value: 0.5 %); assay type: functional
[8] = test system: MGC-803; test: Induction of mitochondrial dysfunction in human MGC-803 cells assessed as increase in green fluorescence intensity at 7.5 uM incubated for 24 hrs by JC-1 staining based fluorescence microscopic analysis (reference value: 9.9%); assay type: functional
[9] = test system: MGC-803; test: Induction of apoptosis in human MGC-803 cells assessed as early apoptotic cells at 5 uM incubated for 24 hrs by Annexin V-FITC/PI staining based flow cytometric analysis (reference value: 3.9 %); assay type: functional
[10] = Activation of MAPK pathway in human MGC-803 cells assessed as increase in phosphorylated p38 expression at 5 to 10 uM incubated for 24 hrs by Western blot analysis; assay type: cell-based; conditions: filed as activator, dose 5-10 µM
[11] = test system: MGC-803; test: Cell cycle arrest in human MGC-803 cells assessed as G0/G1 phase cells at 5 uM incubated for 24 hrs by RNase/PI staining based flow cytometric analysis (reference value: 54.99%); assay type: functional
[12] = test system: MGC-803; test: Induction of apoptosis in human MGC-803 cells assessed as viable cells at 7.5 uM incubated for 48 hrs by Annexin V-FITC/PI staining based flow cytometric analysis (reference value: 96.7 %); assay type: functional; conditions: read-out: Activity
[13] = test system: MGC-803; test: Inhibition of colony formation in human MGC-803 cells at 2 uM incubated for 9 days by crystal violet staining based analysis relative to control; assay type: functional; conditions: MGC-803, 216 h, time 9 day
How it was run: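 Clonogenic assay: MGC-803 cells grown 9 days with 0, 1, 2 or 3 μM; colonies counted and inhibition rate calculated against untreated control; mean ± SD of three independent experiments.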

[14] = test system: MGC-803; test: Induction of apoptosis in human MGC-803 cells assessed as necrotic cells at 10 uM incubated for 24 hrs by Annexin V-FITC/PI staining based flow cytometric analysis (reference value: 2.0 %); assay type: functional
[15] = test system: MGC-803; test: Induction of apoptosis in human MGC-803 cells assessed as necrotic cells at 5 uM incubated for 48 hrs by Annexin V-FITC/PI staining based flow cytometric analysis (reference value: 0.3 %); assay type: functional
[16] = test system: MGC-803; test: Cell cycle arrest in human MGC-803 cells assessed as G0/G1 phase cells at 7.5 uM incubated for 24 hrs by RNase/PI staining based flow cytometric analysis (reference value: 54.99%); assay type: functional
[17] = test system: MGC-803; test: Cell cycle arrest in human MGC-803 cells assessed as G0/G1 phase cells at 10 uM incubated for 24 hrs by RNase/PI staining based flow cytometric analysis (reference value: 54.99%); assay type: functional
[18] = test system: MGC-803; test: Induction of mitochondrial dysfunction in human MGC-803 cells assessed as downregulation of procaspase-9 expression at 5 to 10 uM incubated for 24 hrs by Western blot analysis; assay type: functional, cell-based; conditions: dose 5-10 µM; how it was run: as §1
[19] = test system: MGC-803; test: Induction of mitochondrial dysfunction in human MGC-803 cells assessed as downregulation of procaspase-7 expression at 5 to 10 uM incubated for 24 hrs by Western blot analysis; assay type: functional, cell-based; conditions: dose 5-10 µM; how it was run: as §1
[20] = test system: MGC-803; test: Cell cycle arrest in human MGC-803 cells assessed as S phase cells at 10 uM incubated for 24 hrs by RNase/PI staining based flow cytometric analysis (reference value: 27.1%); assay type: functional
[21] = Toxicity in SCID mouse xenografted with human MGC-803 cells assessed as effect on body weight at 12.5 to 25 mg/kg, IG administered for 21 days; assay type: organism-based; conditions: in vivo, po, 504 h, dose 12.5-25 mg/kg, time 21 day
How it was run: (§2)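 SCID mice bearing subcutaneous MGC-803 xenografts (right side) dosed with 12.5 or 25 mg/kg over 21 days, 0.5% CMC-Na vehicle as control; body weight and tumor size monitored periodically; major organs examined histopathologically at end; means ± SD.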

[22] = test system: MGC-803; test: Induction of apoptosis in human MGC-803 cells assessed as viable cells at 10 uM incubated for 24 hrs by Annexin V-FITC/PI staining based flow cytometric analysis (reference value: 90.3 %); assay type: functional; conditions: read-out: Activity
[23] = test system: MGC-803; test: Induction of apoptosis in human MGC-803 cells assessed as early apoptotic cells at 7.5 uM incubated for 48 hrs by Annexin V-FITC/PI staining based flow cytometric analysis (reference value: 2.5 %); assay type: functional
[24] = test system: MGC-803; test: Induction of apoptosis in human MGC-803 cells assessed as increase in Bax protein expression at 5 to 10 uM incubated for 24 hrs by Western blot analysis; assay type: functional, cell-based; conditions: dose 5-10 µM
How it was run: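 After 24 h exposure of MGC-803 cells, Bcl-2, Mcl-1, Bax and cytochrome c release assessed by Western blot with band quantitation; mean ± SD from three independent experiments.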

[25] = test system: MGC-803; test: Induction of apoptosis in human MGC-803 cells assessed as nuclear condensation at 5 to 10 uM incubated for 24 hrs by Hoechst 33342 staining based fluorescence microscopic analysis; assay type: functional, cell-based; conditions: dose 5-10 µM
How it was run: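 MGC-803 cells treated at 0, 5, 7.5 and 10 μM; cell morphology and nuclear morphology (fragmentation, condensation) examined by staining and imaging; three independent experiments, mean ± SD.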

[26] = Toxicity in SCID mouse xenografted with human MGC-803 cells assessed as effect on kidney at 12.5 to 25 mg/kg, IG administered for 21 days by H&E staining based histopathological analysis; assay type: organism-based; conditions: in vivo, po, 504 h, dose 12.5-25 mg/kg, time 21 day; how it was run: as §2
[27] = test system: MGC-803; test: Induction of apoptosis in human MGC-803 cells assessed as early apoptotic cells at 10 uM incubated for 24 hrs by Annexin V-FITC/PI staining based flow cytometric analysis (reference value: 3.9 %); assay type: functional
[28] = test system: MGC-803; test: Induction of apoptosis in human MGC-803 cells assessed as necrotic cells at 7.5 uM incubated for 48 hrs by Annexin V-FITC/PI staining based flow cytometric analysis (reference value: 0.3 %); assay type: functional

IC50 [1]: 2680 nM
Compound: Cc1cc(N2CC[C@@H](C)[C@@H](N(C)c3ncnc4[nH]ccc34)C2)n2nc(SCc3ccc(C(F)(F)F)cc3)nc2n1
Activity [2]: Active
Activity [3]: 12.24%
Activity [4]: 4.9%
Activity [5]: Active
Activity [6]: 10.78%
Activity [7]: 77.2%
Activity [8]: 39.1%
Activity [9]: 5.5%
Activity [10]: Active
Activity [11]: 56.93%
viability at 7.5 µM [12]: 22.1%
inhibition at 2 µM [13]: 54%
Activity [14]: 2.2%
Activity [15]: 0.9%
Activity [16]: 56.42%
Activity [17]: 56.74%
Activity [18]: Active
Activity [19]: Active
Activity [20]: 28.14%
Activity [21]: Non-Toxic
viability at 10 µM [22]: 57.1%
Activity [23]: 8.8%
Activity [24]: Active
Activity [25]: Active
Activity [26]: Non-Toxic
Activity [27]: 12.7%
Activity [28]: 1.6%
